Measurements taken from article PMC5024769 (Drug Design, Development and Therapy, 2016).
Entries after “also recorded” stand apart in the source; their conditions may differ.

How the values were obtained:
[1] = In vitro stability in rat plasma; type: in vitro ADME; details: 60 minutes incubation with rat plasma
Procedure, shortened: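 Rat plasma was separated by centrifugation and diluted with pH 7.4 phosphate buffer to 80% final. Test compound (20 µM final) was incubated at 37°C for 60 min with agitation, then quenched with MeOH plus CH3CN. Analysis was by HPLC-UV at 254 nm, with acetonitrile–water gradient, mobile phase pH 7.0 (NH4OH) and methyl biphenyl-4-carboxylate internal standard (20 µM). Three independent experiments in duplicate.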

[2] = system: diabetic rats (Rattus norvegicus); experiment: Blood glucose after a single dose in diabetes model induced by STZ; type: in vivo; details: for Blood glucose after single dose / Hypoglycemic activity (in words) / Blood glucose before single dose: STZ diabetic rats; for Blood glucose after single dose / Hypoglycemic activity (in words): 20 mg·kg−1 ip, single dose; for Blood glucose before single dose: value before treatment (time control)
Procedure, shortened: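 Diabetes was induced in rats by single iv STZ (60 mg·kg−1 in citrate buffer, pH 4.5). After 4 weeks, male Wistar rats (180–220 g) with glycemia >300 mg/dL were used. Groups were non-diabetic, diabetic plus DMSO vehicle, and diabetic plus test compound (single 20 mg·kg−1 ip dose). Plasma glucose was read by glucometer at 0, 30, 60, 120 and 180 min. n=7/group; mean ± SEM; Student's t-test versus time control.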

[3] = system: diabetic rats (Rattus norvegicus); experiment: Blood glucose during 7 days' treatment of STZ diabetic rats; type: in vivo; details: 50 mg/kg once a day for 7 days
Procedure, shortened: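 Male Wistar rats (180–220 g) were made diabetic by single iv STZ (60 mg·kg−1, citrate buffer pH 4.5); after 4 weeks, those with glycemia >300 mg/dL were used. They received test compound 50 mg·kg−1 ip once daily for 7 days, with DMSO as vehicle. Plasma glucose was measured before treatment and on days 3 and 7.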

[4] = system: diabetic rats (Rattus norvegicus); experiment: Thermal hyperalgesia; type: in vivo; details: STZ diabetic rats
Procedure, shortened: (§1)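 Male Wistar rats (180–220 g) were made diabetic by single iv STZ 60 mg·kg−1 (glycemia >300 mg/dL). Thermal hyperalgesia was scored as paw withdrawal latency to radiant heat on the hind paw (plantar meter). Mechanical allodynia was scored as paw withdrawal threshold to pressure (digital analgesiometer). Readings were taken before and 4 weeks after induction, then 3 and 7 days into daily test compound 50 mg·kg−1 ip (DMSO vehicle). n=5/group; mean ± SEM; two-way ANOVA.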

[5] = system: diabetic rats (Rattus norvegicus); experiment: Mechanical allodynia; type: in vivo; details: STZ diabetic rats
Procedure, shortened: as §1

[6] = In vitro chemical stability in buffer at pH 2.0 and pH 7.4; type: physicochemical; details: pH 2.0, 20 µM, 37°C
Procedure, shortened: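 DMSO stocks (5–10 mM) were diluted into pH 2 buffer (0.2 M KCl/0.2 M HCl) or pH 7.4 dibasic phosphate buffer, giving 20 µM test compound. Samples were held in a 37°C water bath with vigorous stirring for 0, 30, 60 and 120 min. Acid samples were then neutralised with pH 8.4 phosphate buffer. % remaining = peak area at each time / area at 0 min × 100. At least two experiments in triplicate.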

[7] = system: diabetic neuropathic pain model induced by STZ in rats; details: cited from earlier work
PPARγ [8] = target: T1, PPARγ (Homo sapiens, UniProt P37231); details: cited from earlier work
T1 sequence (P37231 1-505): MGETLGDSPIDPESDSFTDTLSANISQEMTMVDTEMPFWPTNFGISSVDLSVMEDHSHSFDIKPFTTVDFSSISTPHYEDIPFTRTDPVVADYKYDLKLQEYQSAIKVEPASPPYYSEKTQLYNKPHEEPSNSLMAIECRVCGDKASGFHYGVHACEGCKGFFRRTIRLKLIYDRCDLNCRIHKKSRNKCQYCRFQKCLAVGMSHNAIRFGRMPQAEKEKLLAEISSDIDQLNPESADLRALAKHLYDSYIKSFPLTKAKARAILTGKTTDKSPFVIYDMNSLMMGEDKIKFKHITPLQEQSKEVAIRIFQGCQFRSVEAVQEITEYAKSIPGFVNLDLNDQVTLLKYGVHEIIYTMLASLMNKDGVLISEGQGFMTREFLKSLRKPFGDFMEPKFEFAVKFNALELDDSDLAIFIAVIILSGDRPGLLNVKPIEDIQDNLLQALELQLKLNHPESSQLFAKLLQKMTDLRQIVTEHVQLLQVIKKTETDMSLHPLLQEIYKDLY

PPARγ [9] = target: T1, PPARγ; experiment: PPARγ binding assay performed by CEREP; details: single concentration 30 µM, rosiglitazone as positive control

COc1ccc(S(=O)(=O)N/N=C/c2cccc(C(=O)O)c2)cc1OC [Compound 4, (E)-3-((2-(3,4-dimethoxyphenylsulfonyl) hydrazono)methyl)benzoic acid]
Plasma stability (in words) [1]: very stable

COC(=O)c1cccc(/C=N/N(C)S(=O)(=O)c2ccc(OC)c(OC)c2)c1 [Compound 5, (E)-methyl 3-((2-(3,4-dimethoxyphenylsulfonyl)-2-methylhydrazono)methyl)benzoate]
Plasma stability (in words) [1]: very stable | Solubility in DMSO ([2]; dosing vehicle DMSO): partially insoluble in DMSO

COC(=O)c1ccc(/C=N/N(C)S(=O)(=O)c2ccc(OC)c(OC)c2)cc1 [Compound 6, (E)-methyl 4-((2-(3,4-dimethoxyphenylsulfonyl)-2-methylhydrazono)methyl)benzoate]
Plasma stability (in words) [1]: unstable | Blood glucose after single dose [2]: 255.3 ± 42.2 mg/dL | Hypoglycemic activity (in words) [2]: showed hypoglycemic activity | Blood glucose before single dose [2]: 397.1 ± 38.2 mg/dL

COC(=O)c1ccc(/C=N/NS(=O)(=O)c2ccc(OC)c(OC)c2)cc1 [Compound 7, (E)-methyl 4-((2-(3,4-dimethoxyphenylsulfonyl)hydrazono)methyl)benzoate]
Hypoglycemic activity (in words) [3]: promoted hypoglycemic activity only after 7 days of treatment | Plasma stability (in words) [1]: unstable | Blood glucose after single dose [2]: 182.2 ± 22.7 mg/dL | Hypoglycemic activity (in words) [2]: showed hypoglycemic activity | Blood glucose before single dose [2]: 384.0 ± 41.9 mg/dL | Paw withdrawal latency (PWL), after 3 days of treatment ([4]; 50 mg·kg−1 ip): 12.2 ± 0.9 s | Paw withdrawal latency (PWL), after 7 days of treatment ([4]; 50 mg·kg−1 ip): 13.3 ± 0.2 s | Paw withdrawal latency (PWL), before treatment ([4]; four weeks after induction): 8.5 ± 0.2 s | Effect on diabetic neuropathic pain (in words) ([4]; long-term administration, 50 mg·kg−1 ip): reduced diabetic neuropathic pain | Paw withdrawal threshold (PWT), after treatment ([5]; 50 mg·kg−1 ip, long-term administration): 36.7 ± 0.9 g | Paw withdrawal threshold (PWT), before treatment ([5]; four weeks after induction): 24.0 ± 1.4 g

COc1ccc(S(=O)(=O)N/N=C/c2ccc(C#N)cc2)cc1OC [Compound 8, (E)-N′-(4-cyanobenzylidene)-3,4-dimethoxybenzenesulfonohydrazide]
Chemical stability [6]: unstable | Plasma stability (in words) [1]: unstable

COc1ccc(S(=O)(=O)N(C)/N=C/c2ccc(C#N)cc2)cc1OC [Compound 9, (E)-N′-(4-cyanobenzylidene)-3,4-dimethoxy-N-methylbenzene-sulfonohydrazide]
Glucose levels after 7 days ([7]; 50 mg/kg for 7 days, vehicle 410.0±58.0 mg/dL): 242.4 ± 55.3 mg/dL | Antinociceptive activity ([7]; diabetic neuropathic pain model induced by STZ in rats): antinociceptive agent | Plasma stability (in words) [1]: very stable; also recorded: high chemical and plasma stability | Hypoglycemic activity (in words) [2]: did not reduce hyperglycemia | PPARγ activity as described earlier (PPARγ [8]): partial agonist of PPARγ

COc1ccc(S(=O)(=O)N/N=C/c2ccc(C(=O)O)cc2)cc1OC [Compound 10, (E)-4-((2-(3,4-dimethoxyphenylsulfonyl) hydrazono)methyl)benzoic acid]
Inhibition of control specific binding to PPARγ (PPARγ [9]): unable to bind to PPARγ
